According to ChEMBL document CHEMBL1153899, “Discovery of benzothiazole derivatives as efficacious and enterocyte-specific MTP inhibitors” (Bioorg Med Chem Lett, 2009):
The source made the active and inactive calls. The rule behind the calls is not given here.

Key:
[1] = Half life in Sprague-Dawley rat plasma at 30 mg/kg, po; assay type: ADME, organism-based; design: dose 30 mg/kg, route oral
Method in brief: (§1)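 Dose-proportionality PK in Sprague–Dawley rats (n = 3) given single oral doses of 3, 10, 30 or 100 mg/kg. Liver and plasma were sampled at 0.5, 1, 2, 4 and 8 h and assayed for drug concentration to derive Cmax, AUC(0–∞) and T1/2.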

[2] = Clearance in Sprague-Dawley rat at 1 mg/kg, iv; assay type: ADME, organism-based; design: dose 1 mg/kg, route intravenous; conditions: in vivo
Mus musculus [3] = test: Decrease in total food intake in 3-day high fat diet fed C57BL/6 mouse at 10 mg/kg, po daily for 3 days; assay type: functional; design: scale not given: the % may be the effect or the level left
Mus musculus [4] = test: Decrease in plasma glucose level in 28-day diet-induced obesity C57BL/6 mouse model at 1 to 3 mg/kg, po daily for 4 weeks; assay type: functional, organism-based
Method in brief: (§2)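 C57BL/6 male mice were fed high-fat diet for 4 weeks beforehand to about 40 g and kept on it throughout. Groups of n = 10 were dosed po once daily for 4 weeks at 1 or 3 mg/kg, or vehicle (5% PEG400, 0.25% Tween 80, 94.25% H2O). Food was weighed and replaced with pre-weighed food 3 times weekly. Fed plasma glucose was taken at 2 weeks and insulin at 4 weeks.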

[5] = AUC (0 to infinity) in Sprague-Dawley rat liver at 100 mg/kg, po; assay type: ADME, organism-based; design: time infinity, dose 100 mg/kg, route oral; method in brief: as §1
[6] = Cmax in Sprague-Dawley rat liver at 10 mg/kg, po; assay type: ADME, organism-based; design: dose 10 mg/kg, route oral; method in brief: as §1
[7] = Tmax in Sprague-Dawley rat at 3 mg/kg, po; assay type: ADME, organism-based; design: dose 3 mg/kg, route oral; conditions: in vivo
Method in brief: (§3)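 Rats dosed orally at 3 mg/kg; Cmax, Tmax, oral half-life and AUC determined from plasma, and oral bioavailability (%F) calculated against the 1 mg/kg IV bolus.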

[8] = Cmax in Sprague-Dawley rat plasma at 30 mg/kg, po; assay type: ADME, organism-based; design: dose 30 mg/kg, route oral; method in brief: as §1
Mus musculus [9] = test: Decrease in body weight in 28-day diet-induced obesity C57BL/6 mouse model at 3 mg/kg, po daily for 4 weeks; assay type: functional; design: scale not given: the % may be the effect or the level left; method in brief: as §2
[10] = Half life in Sprague-Dawley rat liver at 100 mg/kg, po; assay type: ADME, organism-based; design: dose 100 mg/kg, route oral; method in brief: as §1
[11] = AUC (0 to infinity) in Sprague-Dawley rat liver at 10 mg/kg, po; assay type: ADME, organism-based; design: time infinity, dose 10 mg/kg, route oral; method in brief: as §1
Mus musculus [12] = test: Decrease in total food intake in 28-day diet-induced obesity C57BL/6 mouse model at 3 mg/kg, po daily for 4 weeks measured on day 21; assay type: functional; design: scale not given: the % may be the effect or the level left; method in brief: as §2
Mus musculus [13] = test: Decrease in total food intake in 3-day high fat diet fed C57BL/6 mouse at 3 mg/kg, po daily for 3 days; assay type: functional; design: scale not given: the % may be the effect or the level left
Method in brief: (§4)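 Lean C57BL/6 mice were given high-fat diet for 1 week, then dosed orally once daily in the evening for 3 days. Food intake and body weight were recorded daily. At the end a morning dose was given, and blood was drawn at 30 min, 2 h and 6 h for plasma triglycerides.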

Mus musculus [14] = test: Decrease in total food intake in 28-day diet-induced obesity C57BL/6 mouse model at 1 to 3 mg/kg, po daily for 4 weeks measured on day 4
[15] = AUC (0 to infinity) in Sprague-Dawley rat plasma at 10 mg/kg, po; assay type: ADME, organism-based; design: time infinity, dose 10 mg/kg, route oral; method in brief: as §1
Mus musculus [16] = test: Toxicity in 28-day diet-induced obesity C57BL/6 mouse model assessed as liver aspartate aminotransferase level at 1 to 3 mg/kg, po daily for 4 weeks; assay type: organism-based; design: dose 1-3 mg/kg, route oral; conditions: in vivo, 672 h
Method in brief: (§5)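 C57BL/6 male mice kept on high fat diet 4 weeks before study (body weight about 40 g) and throughout; n = 10, dosed orally once daily for 4 weeks at 1 or 3 mg/kg, vehicle 5% PEG400, 0.25% Tween 80, 94.25% H2O; liver weight and ALT, AST, alkaline phosphatase assessed after 4 weeks.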

[17] = AUC (0 to infinity) in Sprague-Dawley rat plasma at 100 mg/kg, po; assay type: ADME, organism-based; design: time infinity, dose 100 mg/kg, route oral; method in brief: as §1
Mus musculus [18] = test: Increase in peptide YY level in 3-day high fat diet fed C57BL/6 mouse at 3 mg/kg, po daily for 3 days; assay type: functional, organism-based; design: dose 3 mg/kg
Method in brief: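 C57BL/6 male mice (n = 9) on high-fat diet were dosed po once daily for 3 days with vehicle (5% PEG400, 0.25% Tween 80, 94.25% H2O) or test article, then given a final morning dose. Blood was taken at 30 min, 2 h and 6 h, and PYY was measured by EIA kit. Statistics by Student's t test.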

Mus musculus [19] = test: Decrease in body weight in […] at 3 mg/kg, po daily for 3 days; assay type: functional, C57BL/6; design: scale not given: the % may be the effect or the level left
[20] = Cmax in Sprague-Dawley rat liver at 3 mg/kg, po; assay type: ADME, organism-based; design: dose 3 mg/kg, route oral; method in brief: as §1
[21] = Half life in Sprague-Dawley rat liver at 30 mg/kg, po; assay type: ADME, organism-based; design: dose 30 mg/kg, route oral; method in brief: as §1
[22] = Half life in Sprague-Dawley rat at 1 mg/kg, iv; assay type: ADME, organism-based; design: dose 1 mg/kg, route intravenous; conditions: in vivo
Mus musculus [23] = test: Increase in peptide YY level in 3-day high fat diet fed C57BL/6 mouse at 10 mg/kg, po daily for 3 days; assay type: functional, organism-based; design: dose 10 mg/kg
[24] = Half life in Sprague-Dawley rat plasma at 100 mg/kg, po; assay type: ADME, organism-based; design: dose 100 mg/kg, route oral; method in brief: as §1
[25] = AUC (0 to infinity) in Sprague-Dawley rat liver at 3 mg/kg, po; assay type: ADME, organism-based; design: time infinity, dose 3 mg/kg, route oral; method in brief: as §1
Mus musculus [26] = test: Decrease in plasma triglyceride level in […] C57BL/6 mouse at 3 mg/kg, po daily for 3 days measured after 6 hrs; assay type: functional; design: scale not given: the % may be the effect or the level left; method in brief: as §4
[27] = AUC (0 to infinity) in Sprague-Dawley rat at 1 mg/kg, iv; assay type: ADME, organism-based; design: time infinity, dose 1 mg/kg, route intravenous; conditions: plasma
[28] = AUC (0 to infinity) in Sprague-Dawley rat at 3 mg/kg, po; assay type: ADME, organism-based; design: dose 3 mg/kg, route oral, time infinity; conditions: plasma
Mus musculus [29] = test: Decrease in plasma triglyceride level in 28-day diet-induced obesity C57BL/6 mouse model at 1 to 3 mg/kg, po daily for 4 weeks; assay type: functional, organism-based; method in brief: as §2
[30] = Cmax in Sprague-Dawley rat liver at 100 mg/kg, po; assay type: ADME, organism-based; design: dose 100 mg/kg, route oral; method in brief: as §1
Mus musculus [31] = test: Decrease in plasma glucose level in 28-day diet-induced obesity C57BL/6 mouse model at 1 to 3 mg/kg, po daily for 4 weeks measured on week 2; assay type: functional, organism-based; method in brief: as §2
Mus musculus [32] = test: Increase in body weight in 28-day diet-induced obesity C57BL/6 mouse model at 1 mg/kg, po daily for 4 weeks; assay type: functional; method in brief: as §2
[33] = Half life in Sprague-Dawley rat liver at 3 mg/kg, po; assay type: ADME, organism-based; design: dose 3 mg/kg, route oral; method in brief: as §1
[34] = Oral bioavailability in Sprague-Dawley rat at 3 mg/kg; assay type: ADME, organism-based; conditions: in vivo; method in brief: as §3
[35] = AUC (0 to infinity) in Sprague-Dawley rat liver at 30 mg/kg, po; assay type: ADME, organism-based; design: dose 30 mg/kg, route oral, time infinity; method in brief: as §1
[36] = Cmax in Sprague-Dawley rat at 1 mg/kg, iv; assay type: ADME, organism-based; design: dose 1 mg/kg, route intravenous; conditions: in vivo
Mus musculus [37] = test: Toxicity in 28-day diet-induced obesity C57BL/6 mouse model assessed as liver alkaline phosphatase level at 1 to 3 mg/kg, po daily for 4 weeks; assay type: organism-based; design: dose 1-3 mg/kg, route oral; conditions: in vivo, 672 h; method in brief: as §5
[38] = Cmax in Sprague-Dawley rat plasma at 3 mg/kg, po; assay type: ADME, organism-based; design: dose 3 mg/kg, route oral; method in brief: as §1
HepG2 = test: Inhibition of apoB secretion in human HepG2 cells after 40 hrs by ELISA; assay type: functional, cell-based; conditions: HepG2, 40 h
[39] = Cmax in Sprague-Dawley rat plasma at 10 mg/kg, po; assay type: ADME, organism-based; design: dose 10 mg/kg, route oral; method in brief: as §1
[40] = Cmax in Sprague-Dawley rat liver at 30 mg/kg, po; assay type: ADME, organism-based; design: dose 30 mg/kg, route oral; method in brief: as §1
Mus musculus [41] = test: Decrease in total cholesterol level in 28-day diet-induced obesity C57BL/6 mouse model at 1 to 3 mg/kg, po daily for 4 weeks; assay type: functional, organism-based
[42] = Inhibition of MTP from dog liver microsomes by scintillation counting; design: species or system Canis lupus familiaris, Microsome

CC(C)c1ccc(-c2ccccc2C(=O)Nc2ccc3nc(C(=O)N[C@H](C(=O)N(C)Cc4ccc(F)cc4)c4ccccc4)sc3c2)cc1
half-life [1]: 10.4 h
clearance [2]: 17.2 mL/min/kg
Activity (Mus musculus [3]): 19%
Activity (Mus musculus [4]): Active
AUC(0-inf) [5]: 1780 ng·h/mL
Cmax [6]: 90.1 µg/kg
Tmax [7]: 0.5 h
Cmax [8]: 49.5 ng/mL
Activity (Mus musculus [9]): 3%
half-life [10]: 6.44 h
AUC(0-inf) [11]: 2640 ng·h/mL
Activity (Mus musculus [12]): 12%
Activity (Mus musculus [13]): 14%
Activity (Mus musculus [14]): Active
AUC(0-inf) [15]: 224 ng·h/mL
Activity (Mus musculus [16]): Non-toxic
AUC(0-inf) [17]: 598 ng·h/mL
Activity (Mus musculus [18]): Active
Activity (Mus musculus [19]): 3%
Cmax [20]: 57 µg/kg
half-life [21]: 23.7 h
half-life [22]: 2 h
Activity (Mus musculus [23]): Active
half-life [24]: 5.44 h
AUC(0-inf) [25]: 1220 ng·h/mL
Activity (Mus musculus [26]): 11%
AUC(0-inf) [27]: 976 ng·h/mL
AUC(0-inf) [28]: 40.8 ng·h/mL
Activity (Mus musculus [29]): Active
Cmax [30]: 84 µg/kg
Activity (Mus musculus [31]): Active
Activity (Mus musculus [32]): 1%
half-life [33]: 10.7 h
bioavailability [34]: 1.29%
AUC(0-inf) [35]: 3030 ng·h/mL
Cmax [36]: 5980 ng/mL
Activity (Mus musculus [37]): Non-toxic
Cmax [38]: 35 ng/mL
IC50 (HepG2): 6.2 nM
Cmax [39]: 58 ng/mL
Cmax [40]: 73.1 µg/kg
Activity (Mus musculus [41]): Active
IC50 [42]: 11.2 nM
